# Activity calls are given as the source filed them. No cut-off for these calls is given here.
# How the values were obtained:
# Format in all cases: functional
# EKVX = assay: Growth inhibition of human EKVX cells assessed as cell growth at 10^-5 M after 48 hrs by sulforhodamine B assay; settings: read-out: Activity
# In short: (§1)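 NCI 60-cell panel single high-dose screen: compound applied at 10^-5 M for 48 h, endpoint by sulforhodamine B protein-binding dye. Values reported as growth percent of treated cells relative to untreated control cells.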
# HOP-62 = assay: Growth inhibition of human HOP62 cells assessed as cell growth at 10^-5 M after 48 hrs by sulforhodamine B assay; settings: HOP-62, 48 h, read-out: Activity; in short: as §1
# NCI-H23 = assay: Growth inhibition of human NCI-H23 cells assessed as cell growth at 10^-5 M after 48 hrs by sulforhodamine B assay; settings: NCI-H23, 48 h, read-out: Activity
# In short: (§2)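 NCI-60 single high-dose screen run under the NCI protocol. Cells were incubated with compound at 10^-5 M for 48 h. The end point was determined by sulforhodamine B protein staining. Results are reported as percent growth of treated cells relative to untreated control cells.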
# NCI-H322M = assay: Growth inhibition of human NCI-H322M cells assessed as cell growth at 10^-5 M after 48 hrs by sulforhodamine B assay; settings: read-out: Activity; in short: as §2
# COLO 205 = assay: Growth inhibition of human COLO205 cells assessed as cell growth at 10^-5 M after 48 hrs by sulforhodamine B assay; settings: COLO 205, 48 h, read-out: Activity; in short: as §1
# HCC 2998 = assay: Growth inhibition of human HCC2998 cells assessed as cell growth at 10^-5 M after 48 hrs by sulforhodamine B assay; settings: HCC 2998, 48 h, read-out: Activity; in short: as §1
# HCT-116 = assay: Growth inhibition of human HCT116 cells assessed as cell growth at 10^-5 M after 48 hrs by sulforhodamine B assay; settings: HCT-116, 48 h, read-out: Activity; in short: as §1
# HCT-15 = assay: Growth inhibition of human HCT15 cells assessed as cell growth at 10^-5 M after 48 hrs by sulforhodamine B assay; settings: HCT-15, 48 h, read-out: Activity; in short: as §1
# SF-268 = assay: Growth inhibition of human SF268 cells assessed as cell growth at 10^-5 M after 48 hrs by sulforhodamine B assay; settings: SF-268, 48 h, read-out: Activity; in short: as §2
# SF-539 = assay: Growth inhibition of human SF539 cells assessed as cell growth at 10^-5 M after 48 hrs by sulforhodamine B assay; settings: SF-539, 48 h, read-out: Activity; in short: as §2
# LOX IMVI = assay: Growth inhibition of human LOXIMVI cells assessed as cell growth at 10^-5 M after 48 hrs by sulforhodamine B assay; settings: read-out: Activity; in short: as §1
# Malme-3M = assay: Growth inhibition of human MALME-3M cells assessed as cell growth at 10^-5 M after 48 hrs by sulforhodamine B assay; settings: read-out: Activity; in short: as §2
# SK-MEL-2 = assay: Growth inhibition of human SK-MEL-2 cells assessed as cell growth at 10^-5 M after 48 hrs by sulforhodamine B assay; settings: SK-MEL-2, 48 h, read-out: Activity; in short: as §2
# SK-MEL-5 = assay: Growth inhibition of human SK-MEL-5 cells assessed as cell growth at 10^-5 M after 48 hrs by sulforhodamine B assay; settings: SK-MEL-5, 48 h, read-out: Activity
# In short: (§3)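 NCI 60-cell panel single-dose screen under the NCI protocol. Cells are exposed to compound at one concentration (10^-5 M) for 48 h. The end point is protein staining with sulforhodamine B. Each line is reported as percent growth of treated cells relative to untreated control cells.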
# OVCAR-5 = assay: Growth inhibition of human OVCAR5 cells assessed as cell growth at 10^-5 M after 48 hrs by sulforhodamine B assay; settings: OVCAR-5, 48 h, read-out: Activity; in short: as §2
# 786-0 = assay: Growth inhibition of human 786-0 cells assessed as cell growth at 10^-5 M after 48 hrs by sulforhodamine B assay; settings: 786-0, 48 h, read-out: Activity; in short: as §1
# ACHN = assay: Growth inhibition of human ACHN cells assessed as cell growth at 10^-5 M after 48 hrs by sulforhodamine B assay; settings: read-out: Activity; in short: as §1
# RXF 393 = assay: Growth inhibition of human RXF393 cells assessed as cell growth at 10^-5 M after 48 hrs by sulforhodamine B assay; settings: RXF 393, 48 h, read-out: Activity; in short: as §2
# SN12C = assay: Growth inhibition of human SN12C cells assessed as cell growth at 10^-5 M after 48 hrs by sulforhodamine B assay; settings: read-out: Activity; in short: as §3
# DU-145 = assay: Growth inhibition of human DU145 cells assessed as cell growth at 10^-5 M after 48 hrs by sulforhodamine B assay; settings: DU-145, 48 h, read-out: Activity; in short: as §1
# MCF7 = assay: Growth inhibition of human MCF7 cells assessed as cell growth at 10^-5 M after 48 hrs by sulforhodamine B assay; settings: MCF7, 48 h, read-out: Activity; in short: as §2
# BT-549 = assay: Growth inhibition of human BT549 cells assessed as cell growth at 10^-5 M after 48 hrs by sulforhodamine B assay; settings: BT-549, 48 h, read-out: Activity; in short: as §1
# T47D = assay: Growth inhibition of human T47D cells assessed as cell growth at 10^-5 M after 48 hrs by sulforhodamine B assay; settings: read-out: Activity; in short: as §3
# MDA-MB-468 = assay: Growth inhibition of human MDA-MB-468 cells assessed as cell growth at 10^-5 M after 48 hrs by sulforhodamine B assay; settings: MDA-MB-468, 48 h, read-out: Activity; in short: as §2
# Streptococcus entericus = assay: Antibacterial activity against Streptococcus entericus assessed as zone of inhibition at 5 uL and 32 degC after 36 hrs by disk diffusion method
# In short: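 Disc diffusion on AC agar, each strain spread evenly over the medium; test compounds given as 1% (w/v) DMSO solutions. Plates covered and incubated 36 h at 32 °C, then the diameter of the zone of inhibited growth measured in mm. Tetracycline served as antibacterial reference.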
# Yarrowia lipolytica = assay: Antifungal activity against Yarrowia lipolytica assessed as zone of inhibition at 5 uL and 28 degC after 36 hrs by disk diffusion method
# In short: (§4)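 Agar disc diffusion with the test compound applied as a 1% (w/v) DMSO solution. Yeasts were grown on AC agar and Aspergillus niger on potato dextrose broth agar, each strain spread evenly. Plates were covered and kept 36 h at 28 °C, and the inhibition zone diameter was read in mm. Clotrimazole served as reference.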
# Aspergillus niger = assay: Antifungal activity against Aspergillus niger assessed as zone of inhibition at 5 uL and 28 degC after 36 hrs by disk diffusion method; in short: as §4
# [1] = Antifungal activity against Hyphopichia burtonii assessed as zone of inhibition at 5 uL and 28 degC after 36 hrs by disk diffusion method; in short: as §4
# HL-60(TB) = assay: Growth inhibition of human HL-60(TB) cells assessed as cell growth at 10^-5 M after 48 hrs by sulforhodamine B assay; settings: HL-60, 48 h, read-out: Activity
# In short: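 NCI single high-dose screen across the 60-cell panel (leukemia, melanoma, lung, colon, brain, breast, ovary, kidney, prostate), run per NCI protocol. Cells incubated with compound at 10^-5 M for 48 h. Sulforhodamine B protein-binding dye end point. Reported as growth percent of treated vs untreated control cells.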
# K562 = assay: Growth inhibition of human K562 cells assessed as cell growth at 10^-5 M after 48 hrs by sulforhodamine B assay; settings: K562, 48 h, read-out: Activity; in short: as §1
Compound,growth at 10 µM (EKVX) [%],growth at 10 µM (HOP-62) [%],growth at 10 µM (NCI-H23) [%],growth at 10 µM (NCI-H322M) [%],growth at 10 µM (COLO 205) [%],growth at 10 µM (HCC 2998) [%],growth at 10 µM (HCT-116) [%],growth at 10 µM (HCT-15) [%],growth at 10 µM (SF-268) [%],growth at 10 µM (SF-539) [%],growth at 10 µM (LOX IMVI) [%],growth at 10 µM (Malme-3M) [%],growth at 10 µM (SK-MEL-2) [%],growth at 10 µM (SK-MEL-5) [%],growth at 10 µM (OVCAR-5) [%],growth at 10 µM (786-0) [%],growth at 10 µM (ACHN) [%],growth at 10 µM (RXF 393) [%],growth at 10 µM (SN12C) [%],growth at 10 µM (DU-145) [%],also measured
CC(C)CCC[C@@H](C)[C@H]1CC[C@H]2C3=CC[C@@H]4C(=O)C=CC(=O)[C@@H]4[C@@H]3CC[C@]12C,-10,12.1,8.4,42.6,12.4,-75.5,3.29,11.3,-61.2,38.2,-43.4,17.5,41.9,-3.37,7.74,-5.66,4.54,-66.6,20.1,26.6,growth at 10 µM (MCF7): 8.65%; growth at 10 µM (BT-549): -1.63%; growth at 10 µM (T47D): -18.9%; growth at 10 µM (MDA-MB-468): 2.69%; diameter of the inhibition zone (DIZ) (Streptococcus entericus): inactive; diameter of the inhibition zone (DIZ) (Yarrowia lipolytica): inactive; diameter of the inhibition zone (DIZ) (Aspergillus niger): inactive; diameter of the inhibition zone (DIZ) [1]: inactive; growth at 10 µM (HL-60(TB)): -5.46%; growth at 10 µM (K562): 9.94%
CC(C)CCC[C@@H](C)[C@H]1CC[C@H]2C3=CCn4c(=O)ccc(=O)n4[C@@H]3CC[C@]12C,-82.2,-93.3,-55.4,-55.3,-93.1,-100,-44.6,-63.7,-92.3,-96.8,-89.5,-98,-93,-79.3,-84.3,-100,-95.1,-76,-97.7,-93.7,growth at 10 µM (MCF7): -92.5%; growth at 10 µM (BT-549): -30.9%; growth at 10 µM (T47D): -75.2%; growth at 10 µM (MDA-MB-468): -49%; diameter of the inhibition zone (DIZ) (Streptococcus entericus): 7 mm; diameter of the inhibition zone (DIZ) (Yarrowia lipolytica): 7 mm; diameter of the inhibition zone (DIZ) (Aspergillus niger): inactive; inhibition zone (IZ) [1]: 10 mm; growth at 10 µM (HL-60(TB)): -43.3%; growth at 10 µM (K562): -40%
CC(C)CCC[C@@H](C)[C@H]1CC[C@H]2[C@@H]3CCN4C(=O)CCC(=O)N4[C@@H]3CC[C@]12C,83.3,87.7,87,117,90.3,86.6,95,106,74.5,104,84.5,95.6,114,96.4,91.5,83.8,90,102,88,100,growth at 10 µM (MCF7): 88.5%; growth at 10 µM (BT-549): 84.7%; growth at 10 µM (T47D): 64.4%; growth at 10 µM (MDA-MB-468): 122%; diameter of the inhibition zone (DIZ) (Streptococcus entericus): 10 mm; diameter of the inhibition zone (DIZ) (Yarrowia lipolytica): 15 mm; diameter of the inhibition zone (DIZ) (Aspergillus niger): inactive; inhibition zone (IZ) [1]: 15 mm; growth at 10 µM (HL-60(TB)): 72%; growth at 10 µM (K562): 91%
